Assays:
NCI-H460 [1] = test: Antitumor activity against human NCI-H460 cells xenografted in BALB/c nude mouse assessed as reduction in tumor weight at 20 mg/kg, po administered daily for 2 weeks measured every 2 or 3 days for 14 days; format: functional
In short: (§1)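 Female SPF BALB/c nude mice, 6 weeks old, injected subcutaneously in the flank with NCI-H460 cells (3 × 10^7/animal). At tumor volume 50–80 mm3, randomized four per group. Dosed orally at 20 mg/kg in 10% DMAC/10% Tween 80 in saline, daily for two weeks, versus vehicle control. Tumor length and width measured by caliper three times weekly; body weight monitored.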

[2] = Growth inhibition of human PC3 cells after 5 days by sulforhodamine B assay; format: functional; conditions: PC-3, 120 h
C2C12 = test: Induction of RUNX transcriptional activation in mouse C2C12-6xOSE2 cells at 1 uM after 24 hrs by luciferase reporter assay relative to FGF-2; format: functional
In short: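 C2C12-6xOSE stable cells grown in DMEM with 10% FBS at 37°C, 5% CO2. Seeded at 1 × 10^4 cells/well; next day treated with compound or FGF-2 (1 µM each). After 24 h, luciferase measured with Bright-Glo. Activity expressed as percent of the FGF-2 positive-control response.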

[3] = Growth inhibition of human HCT15 cells after 5 days by sulforhodamine B assay; format: functional; conditions: HCT-15, 120 h
[4] = Metabolic stability in mouse liver microsomes assessed as compound remaining at 1 uM after 30 mins byLC-ESI/MS/MS analysis in presence of NADPH; format: ADME; conditions: read-out: Stability
In short: (§2)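 Compound at 1 µM incubated in triplicate with pooled mouse liver microsomes (0.5 mg/ml final) in 0.1 M potassium phosphate, pH 7.4, at 37°C, with or without 1 mM NADPH. Reactions stopped at 0 and 30 min with ice-cold acetonitrile containing internal standard. After centrifugation, supernatant analyzed by LC-ESI/MS/MS; percent remaining from analyte/IS peak-area ratios. Buspirone served as positive control.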

NCI-H23 = test: Growth inhibition of human NCI-H23 cells after 5 days by sulforhodamine B assay; format: functional; conditions: NCI-H23, 120 h
[5] = Retention time of the compound by HPLC analysis; format: physicochemical
Histone deacetylase = test: Inhibition of HDAC in human HeLa cell nuclear extract using Fluor de Lys as substrate incubated with compound for 30 mins by microtiter-plate reading flourimeter analysis; format: protein assay
ACHN = test: Growth inhibition of human ACHN cells after 5 days by sulforhodamine B assay; format: functional; conditions: 120 h
[6] = Metabolic stability in mouse liver microsomes assessed as compound remaining at 1 uM after 30 mins by LC-ESI/MS/MS analysis in absence of NADPH; format: ADME; conditions: read-out: Stability; in short: as §2
MDA-MB-231 = test: Growth inhibition of human MDA-MB-231 cells after 5 days by sulforhodamine B assay; format: functional; conditions: MDA-MB-231, 120 h
HEK293 [7] = test: Induction of myc-tagged RUNX3 acetylation in human HEK293 cells assessed as RUNX3 level at 1 uM after 24 hrs by immunoprecipitation analysis relative to TSA; format: functional
In short: (§3)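 HEK293 cells (DMEM, 10% FBS) transfected with myc-RUNX3 vector using Lipofectamine 2000. Next day treated at 1 µM for 24 h. Lysates (HEPES pH 7.5, NP-40 buffer) immunoprecipitated with anti-myc antibody and protein G beads at 4°C. Immunoprecipitates western-blotted with anti-acetylated lysine antibody; relative acetylated RUNX3 quantified.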

HEK293 [8] = test: Induction of myc-tagged RUNX3 acetylation in human HEK293 cells assessed as acetylated RUNX3 level at 1 uM after 24 hrs by immunoprecipitation analysis relative to TSA; format: functional; in short: as §3
[9] = Growth inhibition of human NUGC3 cells after 5 days by sulforhodamine B assay; format: functional; conditions: NUGC-3, 120 h
[10] = Metabolic stability in rat liver microsomes assessed as compound remaining at 1 uM after 60 mins by LC-ESI/MS/MS analysis in absence of NADPH; format: ADME; conditions: read-out: Stability
In short: (§4)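 Rat or human liver microsomes (0.5 mg/ml) incubated with test compound (1 µM) at 37°C for 60 min, with or without NADPH or UDPGA cofactor, n = 2–3. Percent parent remaining quantified by LC-ESI/MS/MS.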

[11] = Metabolic stability in rat liver microsomes assessed as compound remaining at 1 uM after 60 mins by LC-ESI/MS/MS analysis in presence of UDPGA; format: ADME; conditions: read-out: Stability; in short: as §4
[12] = Metabolic stability in rat liver microsomes assessed as compound remaining at 1 uM after 60 mins by LC-ESI/MS/MS analysis in absence of UDPGA; format: ADME; conditions: read-out: Stability; in short: as §4
[13] = Metabolic stability in rat liver microsomes assessed as compound remaining at 1 uM after 60 mins byLC-ESI/MS/MS analysis in presence of NADPH; format: ADME; conditions: read-out: Stability; in short: as §4
[14] = AUC(0 to infinity) in Sprague-Dawley rat at 2 mg/kg, iv by LC-MS/MS analysis; format: ADME, organism-based; design: time infinity, dose 2 mg/kg, route intravenous; conditions: plasma
[15] = Metabolic stability in human liver microsomes assessed as compound remaining at 1 uM after 60 mins by LC-ESI/MS/MS analysis in absence of UDPGA; format: ADME; conditions: read-out: Stability; in short: as §4
[16] = Terminal half life in Sprague-Dawley rat at 2 mg/kg, iv by LC-MS/MS analysis; format: ADME, organism-based; design: dose 2 mg/kg, route intravenous; conditions: in vivo, read-out: beta t1/2 (converted)
In short: (§5)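 Specific pathogen-free male SD rats (10 weeks, 298–315 g), n = 3 per route, single dose 2 mg/kg i.v. or 10 mg/kg p.o. Oral vehicle DMAC/Vitamin E TPGS 80/25% solutol HS 15 (10/10/80); dosing volumes 5 (i.v.) and 10 ml/kg (p.o.). Plasma precipitated with acetonitrile containing carbamazepine internal standard, LC-MS/MS. Noncompartmental analysis of mean profiles; linear-trapezoidal AUC (oral 0–5 h, i.v. to infinity).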

[17] = Clearance in Sprague-Dawley rat at 2 mg/kg, iv by LC-MS/MS analysis; format: ADME, organism-based; design: dose 2 mg/kg, route intravenous; conditions: in vivo; in short: as §5
[18] = Volume of distribution at steady state in Sprague-Dawley rat at 2 mg/kg, iv by LC-MS/MS analysis; format: ADME, organism-based; design: dose 2 mg/kg, route intravenous; conditions: in vivo, read-out: Vdss; in short: as §5
[19] = Metabolic stability in human liver microsomes assessed as compound remaining at 1 uM after 60 mins byLC-ESI/MS/MS analysis in presence of NADPH; format: ADME; conditions: read-out: Stability; in short: as §4
[20] = AUC (0 to 5 hrs) in Sprague-Dawley rat at 10 mg/kg, po by LC-MS/MS analysis; format: ADME, organism-based; design: dose 10 mg/kg, route oral; conditions: plasma; in short: as §5
Mus musculus = test: Toxicity against BALB/c nude mouse xenografted with human NCI-H460 cells assessed as body weight loss at 20 mg/kg, po administered daily for 2 weeks; format: organism-based; design: dose 20 mg/kg, route oral; conditions: in vivo, 336 h; in short: as §1
[21] = Oral bioavailability in Sprague-Dawley rat at 10 mg/kg by LC-MS/MS analysis; format: ADME, organism-based; conditions: in vivo; in short: as §5
[22] = Metabolic stability in human liver microsomes assessed as compound remaining at 1 uM after 60 mins by LC-ESI/MS/MS analysis in absence of NADPH; format: ADME; conditions: read-out: Stability; in short: as §4
[23] = Metabolic stability in human liver microsomes assessed as compound remaining at 1 uM after 60 mins byLC-ESI/MS/MS analysis in presence of UDPGA; format: ADME; conditions: read-out: Stability; in short: as §4
NCI-H460 [24] = test: Induction of RUNX3 mRNA expression in human NCI-H460 cells after 24 hrs by RT-PCR analysis; format: functional, cell-based
In short: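 NCI-H460 cells in RPMI1640 with 10% FBS were plated and treated the following day. After 24 h, total RNA extracted and 1 µg reverse-transcribed. RUNX3 cDNA amplified with specific primers, run on a 1.5% agarose gel and stained with ethidium bromide. GAPDH served as internal control; SNU16 gastric cells served as positive-control line.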

[25] = Tmax in Sprague-Dawley rat at 10 mg/kg, po by LC-MS/MS analysis; format: ADME, organism-based; design: dose 10 mg/kg, route oral; conditions: in vivo; in short: as §5
[26] = Terminal half life in Sprague-Dawley rat at 10 mg/kg, po by LC-MS/MS analysis; format: ADME, organism-based; design: dose 10 mg/kg, route oral; conditions: in vivo, read-out: beta t1/2 (converted); in short: as §5
[27] = Cmax in Sprague-Dawley rat at 10 mg/kg, po by LC-MS/MS analysis; format: ADME, organism-based; design: dose 10 mg/kg, route oral; conditions: in vivo; in short: as §5

remaining at 0.5 h, 1 µM [4] [%] | GI50 (NCI-H23) [nM] | Retention_time [5] [min] | IC50 (Histone deacetylase) [nM] | GI50 (ACHN) [nM] | remaining at 0.5 h, 1 µM [6] [%] | GI50 (MDA-MB-231) [nM] | remaining at 1 h, 1 µM [10] [%] | remaining at 1 h, 1 µM [11] [%] | remaining at 1 h, 1 µM [12] [%] | remaining at 1 h, 1 µM [13] [%] | Structure (SMILES) | inhibition in vivo at 20 mg/kg (NCI-H460 [1]) [%] | GI50 [2] [nM] | Activity (C2C12) [%] | GI50 [3] [nM] | fold change (FC) (HEK293 [7]) | fold change (FC) (HEK293 [8]) | GI50 [9] [nM] | further results
 |  |  |  |  |  |  |  |  |  |  | O=C(CCC1=CCN(Cc2ccc(Br)cc2)C1=O)NO | 37.9 |  |  |  |  |  |  | 
31.5 | 460 | 12.367 | 50 | 320 | 104 | 560 |  |  |  |  | CCOc1ccccc1CCCn1cccc(/C=C/C(=O)NO)c1=O |  | 180 | 105.5 | 660 | 13.7 | 37.2 | 470 | 
88.4 | 870 | 11.335 | 30 | 760 | 110 | 720 | 116 | 45.7 | 81.3 | 72.7 | COc1cccc(CCCn2cccc(/C=C/C(=O)NO)c2=O)c1 |  | 700 | 142.1 | 1590 | 1.1 | 0.8 | 1050 | 
90.3 | 130 | 9.606 | 30 | 250 | 100 | 100 | 92 | 72.4 | 88.9 | 83.5 | O=C(/C=C/c1cccn(Cc2ccc3ccccc3n2)c1=O)NO | 45.7 | 490 | 687.5 | 380 | 29.3 | 77.5 | 710 | AUC(0-inf) [14]: 354 ng·h/mL; remaining at 1 h, 1 µM [15]: 95.2%; half-life [16]: 4.4 h; clearance [17]: 93.3 mL/min/kg; Vd [18]: 14 L/kg; remaining at 1 h, 1 µM [19]: 75.5%; AUC(0-t) at 4 h [20]: 863 ng·h/mL; Activity (Mus musculus): Non-toxic; bioavailability [21]: 48.7%; remaining at 1 h, 1 µM [22]: 74.7%; remaining at 1 h, 1 µM [23]: 99.7%; Activity (NCI-H460 [24]): Dose-dependent effect; Tmax [25]: 0.67 h; half-life [26]: 10.3 h; Cmax [27]: 142 ng/mL

Reference: ChEMBL document CHEMBL3425447, “Discovery of Orally Available Runt-Related Transcription Factor 3 (RUNX3) Modulators for Anticancer Chemotherapy by Epigenetic Activation and Protein Stabilization” (J Med Chem, 2015)
